Target: Voltage-dependent N-type calcium channel subunit alpha-1B (Homo sapiens, UniProt Q00975)
Experiment: Inhibition of N-type voltage-dependent calcium channel CaV2.2 in human IMR32 cells assessed as inhibition of KCl-induced increase in intracellular calcium concentration preincubated for 4 to 5 mins before KCl challenge
Outline: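 IMR-32 cells on poly-L-lysine/collagen dishes, differentiated with 1 mM dibutyl-cAMP and 2.5 µM bromodeoxyuridine for 10–14 days. Loaded with 2.5 µM fura-2/AM, 37 °C, 30 min. HEPES recording medium with 1 µM nifedipine throughout. Calcium rise evoked by 60 mM KCl for 6 s, repeated every 5 min. Compound at 0.1, 1 or 10 µM; IC50 from ≥2 independent experiments.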

Sequence of Voltage-dependent N-type calcium channel subunit alpha-1B (Q00975 whole entry): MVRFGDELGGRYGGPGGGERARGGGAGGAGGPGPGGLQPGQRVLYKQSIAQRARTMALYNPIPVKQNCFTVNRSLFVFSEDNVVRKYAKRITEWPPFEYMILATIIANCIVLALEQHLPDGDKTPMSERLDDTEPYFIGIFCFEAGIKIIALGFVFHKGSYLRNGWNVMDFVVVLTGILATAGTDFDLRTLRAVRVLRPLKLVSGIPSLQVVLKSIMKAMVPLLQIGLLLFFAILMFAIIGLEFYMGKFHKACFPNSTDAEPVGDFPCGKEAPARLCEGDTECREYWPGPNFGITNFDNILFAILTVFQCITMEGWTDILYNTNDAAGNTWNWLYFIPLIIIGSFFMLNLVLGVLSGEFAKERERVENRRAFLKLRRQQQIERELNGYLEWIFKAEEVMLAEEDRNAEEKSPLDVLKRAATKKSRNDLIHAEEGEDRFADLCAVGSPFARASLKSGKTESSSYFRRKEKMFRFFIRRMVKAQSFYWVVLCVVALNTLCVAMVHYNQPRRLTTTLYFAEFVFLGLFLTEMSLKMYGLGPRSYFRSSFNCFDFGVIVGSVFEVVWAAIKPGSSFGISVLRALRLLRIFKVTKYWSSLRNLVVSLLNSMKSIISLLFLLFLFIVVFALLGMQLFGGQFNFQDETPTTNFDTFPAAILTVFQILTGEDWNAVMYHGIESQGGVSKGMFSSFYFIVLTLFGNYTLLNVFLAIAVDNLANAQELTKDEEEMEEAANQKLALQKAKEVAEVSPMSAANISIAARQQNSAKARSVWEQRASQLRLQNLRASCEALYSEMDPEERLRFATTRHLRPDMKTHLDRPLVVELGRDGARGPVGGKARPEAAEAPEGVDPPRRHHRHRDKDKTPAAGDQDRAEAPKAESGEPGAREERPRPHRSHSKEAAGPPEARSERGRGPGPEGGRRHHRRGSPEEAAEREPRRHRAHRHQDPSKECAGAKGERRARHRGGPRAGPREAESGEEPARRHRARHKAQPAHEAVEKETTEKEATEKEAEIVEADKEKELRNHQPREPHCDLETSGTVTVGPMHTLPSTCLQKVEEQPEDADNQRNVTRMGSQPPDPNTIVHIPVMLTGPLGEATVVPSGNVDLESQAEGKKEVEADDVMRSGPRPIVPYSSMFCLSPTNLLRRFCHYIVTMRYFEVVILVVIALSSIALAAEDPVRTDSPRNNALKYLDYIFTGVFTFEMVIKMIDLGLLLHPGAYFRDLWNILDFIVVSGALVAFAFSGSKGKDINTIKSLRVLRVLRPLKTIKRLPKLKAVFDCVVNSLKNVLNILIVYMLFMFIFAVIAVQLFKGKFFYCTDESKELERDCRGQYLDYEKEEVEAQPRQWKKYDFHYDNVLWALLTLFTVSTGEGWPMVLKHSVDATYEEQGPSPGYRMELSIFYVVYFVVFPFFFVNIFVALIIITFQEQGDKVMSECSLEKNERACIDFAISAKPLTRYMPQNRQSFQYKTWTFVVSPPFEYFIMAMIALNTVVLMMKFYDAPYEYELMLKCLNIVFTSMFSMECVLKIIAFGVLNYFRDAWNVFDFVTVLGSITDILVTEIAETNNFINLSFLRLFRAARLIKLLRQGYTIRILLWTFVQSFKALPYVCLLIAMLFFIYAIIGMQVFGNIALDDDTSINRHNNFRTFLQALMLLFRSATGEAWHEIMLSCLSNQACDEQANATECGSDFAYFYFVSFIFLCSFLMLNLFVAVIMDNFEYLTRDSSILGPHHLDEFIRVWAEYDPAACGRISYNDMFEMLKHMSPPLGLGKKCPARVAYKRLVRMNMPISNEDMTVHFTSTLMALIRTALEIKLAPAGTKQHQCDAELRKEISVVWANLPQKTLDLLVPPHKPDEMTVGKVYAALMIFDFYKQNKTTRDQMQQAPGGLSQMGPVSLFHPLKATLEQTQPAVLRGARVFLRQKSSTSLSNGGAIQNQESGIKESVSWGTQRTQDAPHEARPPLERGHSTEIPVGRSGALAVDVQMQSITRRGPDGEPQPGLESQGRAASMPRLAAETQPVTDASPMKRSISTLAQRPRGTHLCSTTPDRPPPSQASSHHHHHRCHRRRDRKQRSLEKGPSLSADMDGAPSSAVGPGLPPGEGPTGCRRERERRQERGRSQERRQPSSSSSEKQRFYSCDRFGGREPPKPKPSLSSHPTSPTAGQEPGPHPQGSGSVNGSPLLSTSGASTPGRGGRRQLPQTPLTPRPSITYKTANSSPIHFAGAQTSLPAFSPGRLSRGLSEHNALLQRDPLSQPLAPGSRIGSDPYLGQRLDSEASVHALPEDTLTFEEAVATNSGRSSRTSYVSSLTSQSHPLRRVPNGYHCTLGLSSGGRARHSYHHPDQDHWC

Row | Compound | IC50 [µM]
1 | COc1c(Cl)cc(C2C(C(=O)OC/C=C/c3ccccc3)=C(C(OC)OC)N=CC2C(=O)O)cc1Cl (configuration not stated) | 1.2
2 | O=C(OC/C=C/c1ccccc1)C1=CN=CC(C(=O)O)C1c1cccc(C(F)(F)F)c1 (configuration not stated) | 1.2
3 | COc1c(Cl)cc(C2C(C(=O)OC/C=C/c3ccccc3)=CN=CC2C(=O)O)cc1Cl (configuration not stated) | 0.58
4 | COC(OC)C1=C(C(=O)OC/C=C/c2ccccc2)C(c2ccc(Cl)cc2)C(C(=O)O)C=N1 (configuration not stated) | 1.1
5 | O=C(OC/C=C/c1ccccc1)C1=CN=CC(C(=O)O)C1c1ccc(Cl)cc1 (configuration not stated) | 1.2
6 | COC(OC)C1=C(C(=O)OC/C=C/c2ccccc2)C(c2cccc(C(F)(F)F)c2)C(C(=O)O)C=N1 (configuration not stated) | 1.1
7 | COC(OC)C1=C(C(=O)OC/C=C/c2ccccc2)C(c2cccc(Cl)c2)C(C(=O)O)C=N1 (configuration not stated) | 1.1

Source: BindingDB's records for doi:10.1016/j.bmcl.2012.04.051 (Ajinomoto Pharmaceuticals, 2012)
